Laboratory results as given in ChEMBL document CHEMBL4513216, “Probing the Open Global Health Chemical Diversity Library for Multistage-Active Starting Points for Next-Generation Antimalarials” (ACS Infect Dis, 2020).

experiment: Toxicity liver stage against HepG2, at 10uM; format: cell-based; set-up: test concentration 10 uM, cell line HepG2-A16-CD81EGFP; details: human, HepG2-A16-CD81EGFP cells; read-out: INHIBITION
In short: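 Uninfected HepG2-A16-CD81EGFP cells, 3 × 10^3 per well, 1536-well, plated on prespotted compound at 10 μM final, parasite-free screening media added to match infected plates; puromycin 10 μM positive, DMSO 0.5% negative; run in parallel with 48 h PbLuc assay at 37 °C, 5% CO2; viability by CellTiter-Glo luminescence, normalized to controls.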

Row | SMILES | cytotoxicity at 10 µM [%]
1 | CNC(=O)C1CN(c2ccnc(C)n2)CCN(C2CCOCC2)C1 (configuration not stated) | -0.762
2 | CN(C)c1nccc(-c2c[nH][nH]c2=O)n1 | -1.25
3 | O=C(c1ccc2nccnc2c1)N1C[C@@H](CN2CCCC2)[C@@H](CO)C1 | 4.23
4 | N#Cc1cccc(S(=O)(=O)NC(=O)C2CC(c3ccccc3)=NO2)c1 (configuration not stated) | 1.85
5 | CN(CCOc1cccc(F)c1)Cc1nc2c(cnn2C)c(=O)[nH]1 | -0.966
6 | CN1CCC2(CCCN(S(=O)(=O)c3ccc(-c4cnco4)s3)C2)C1 (configuration not stated) | -7.56
7 | Cc1oncc1C(=O)NCc1cc(=O)n2c(n1)CN(CC(C)C)CCC2 | -0.187
8 | Cc1cc(N2CCCC2c2nc(C)cc(CCC(=O)O)n2)ncn1 (configuration not stated) | -17.1
9 | Cn1cc(CN2CCOC(c3nccnc3-c3cccc(F)c3)C2)cn1 (configuration not stated) | 8.12
10 | c1ccc(Cc2noc(CN3CCc4cncnc4C3)n2)cc1 | -5.91
11 | Cc1cccc(-c2noc([C@@H]3C[C@@H](O)CN3C)n2)c1 | -3.54
12 | CCc1nnc2n1CCN(Cc1csc(Cc3ccccc3)n1)C2 | -25
13 | CN(C)C1Cc2ccccc2N(S(=O)(=O)c2ccc(C#N)cc2)C1 (configuration not stated) | 2.91
14 | O=C(c1cccc(OCc2cscn2)c1)N1CCOCC1 | -6.13
15 | COCc1noc(Cn2ccc3ccccc3c2=O)n1 | 0.761
16 | CCCS(=O)(=O)N1CCN(CCCO)CC1 | 5.96
17 | O=C(NCCN1CCCC1)c1cc2c(s1)CCN2c1ncccn1 | -108
18 | CCc1noc(C(C)N2CCN(Cc3nnc(C4CC4)o3)CC2)n1 (configuration not stated) | -4.79
19 | Cc1nc(Nc2ncccn2)cc(C2CCN(CC(C)C)C2)n1 (configuration not stated) | -16.1
20 | CC(C)(C)OC(=O)N1CCCC[C@H]1C(=O)NCc1nccs1 | -9.39
21 | NS(=O)(=O)c1ccc(F)c(C(=O)NCCSc2ccccn2)c1 | -9.11

Row | SMILES | cytotoxicity at 10 µM [%]
22 | Cc1nn(CC(C)C)c(N(C)C)c1CNCc1cccnc1N(C)C | -7.71
23 | CC1CN(CC2CCCCC2)CCN1c1ccc2nncn2n1 (configuration not stated) | 13.8
24 | CCNc1ncc(C(=O)N[C@@H](C)[C@H](O)c2ccccc2)cn1 | -4.71
25 | CN1CCN([C@@H]2CN(C(=O)c3cc4cccc(F)c4[nH]3)C[C@H]2O)CC1 | -6.81
26 | COC(=O)N(C)CCCC(=O)Nc1[nH]nc(-c2ccncc2)c1C | -0.946
27 | CC(NCc1ccc(Cl)o1)c1nnc2n1CCCC2 (configuration not stated) | -15.9
28 | COc1ccccc1CC(=O)NCCCN1CCCC1C(=O)N(C)C (configuration not stated) | -13
29 | Cc1cc(C(=O)Nc2ccn(CCCN3CCCC3)n2)no1 | -4.13
30 | Cc1cc(F)c(S(=O)(=O)Nc2ccn(CCC#N)n2)cc1F | 17.3
31 | CC(C)(C)n1ncc2c(=O)[nH]c(N3CCN(CC(F)F)CC3)nc21 | -7.8
32 | Cc1cccc(CN2CC3C[C@]3(NC(=O)c3ccoc3)C2)n1 (some centres not stated) | -147
33 | CC(Cn1cccn1)NCc1csc(-c2cccs2)n1 (configuration not stated) | -8.85
34 | CCn1cc(CN2CCN(C)C3(CCC(=O)N(CC4CC4)CC3)C2)cn1 (configuration not stated) | -0.764
35 | O=C(Cc1ccc(F)cc1)N1C[C@H]2CCN[C@H]2C1 | 2.26
36 | Cc1ccoc1C1=NNC(=CN2CCn3c(nnc3C(C)C)C2)O1 | -13.1
37 | Cn1nc(C2CCNC2)c2c(C(=O)NCC(F)(F)F)cc(C3CC3)nc21 (configuration not stated) | 8.41
38 | CCC(=O)N1CCCC1c1n[nH]cc1-c1ccccc1F (configuration not stated) | -3.02
39 | COC(=O)c1ccc(C(=O)NCc2ccc(Br)cc2)cn1 | -23.2
40 | COc1cc(OC)c(CNC(=O)NCC(=O)N2CCCC2)c(OC)c1 | 10.4
41 | CCc1noc(C(C)N2CCN(CCOCC(F)(F)F)CC2)n1 (configuration not stated) | -9.45
42 | CCc1nccn1C1CCCN(C(=O)c2cnn3ccc(C)nc23)C1 (configuration not stated) | -9.68

Row | SMILES | cytotoxicity at 10 µM [%]
43 | COc1ccc2c(c1)CC(NCCCn1cc(C)cn1)CC2 (configuration not stated) | 18
44 | Cc1n[nH]c(C)c1CCC(=O)NCC1(O)CCN(c2ccccn2)C1 (configuration not stated) | -1.08
45 | CN1CCN(c2cnn(Cc3ccc(S(C)(=O)=O)cc3)c(=O)c2)CC1 | -10.4
46 | Cc1ccc(CN2CCNC(=O)C2CC(=O)NCc2n[nH]c(C)n2)cc1 (configuration not stated) | -3.83
47 | CC(NC(=O)Cn1cc(C(N)=O)c(-c2ccccc2)n1)C1CC1 (configuration not stated) | -7.9
48 | CN1CC2(CCN(C(=O)c3cc(-n4cccn4)ccc3Cl)CC2)OC1=O | 2.3
49 | Cn1ccc(CN2CCC(Oc3ccccc3)CC2)cc1=O | -3.71
50 | O=C(c1ccnn1-c1ccc2ccccn12)N1CCOCC1 | -108
51 | COc1cc(CNCCn2cc(C)cn2)c2c(c1)CC(C)O2 (configuration not stated) | 19.1
52 | Cc1cc(N2Cc3cnn(CCO)c3C2)nc(-c2ccccc2O)n1 | -162
53 | CN(Cc1ccncc1)C1CC2(CCN(Cc3ccccn3)CC2)C1 | -90.4
54 | CSc1ccc(C(C(=O)O)N2CCC(C(=O)N3CCCC3)CC2)cc1 (configuration not stated) | -3.45
55 | Cc1nc(CN2CCc3ncnc(-c4ccccc4)c3CC2)cs1 | -81.1
56 | CSCCC(C)NC(=O)N(C)Cc1cc(Cl)cn1C (configuration not stated) | 3.04
57 | CC(=O)N1CCCN(C(=O)NC(C)c2ccc(C)o2)CC1 (configuration not stated) | 2.72
58 | Cc1cnn(CC2CCCCN2Cc2cc(C)on2)c1 (configuration not stated) | -5.36
59 | O=C(CC1CCN(c2cccnn2)CC1)NCCO | 0.308
60 | Cc1ccc(F)cc1S(=O)(=O)NCc1[nH]ncc1Br | 10.3
61 | CN(C(=O)CCOc1ccccc1)C1CCN(CC2CCOC2)CC1 (configuration not stated) | -7.7
62 | Cc1cnn(CCC(=O)NC2CCc3nc(C)cn3C2)c1 (configuration not stated) | 0.132
63 | COc1ccc(Cn2cc(C(C)O)nn2)cc1 (configuration not stated) | 16.9

Row | SMILES | cytotoxicity at 10 µM [%]
64 | O=C(c1cn(CC(=O)N2CCCC2)c2ccccc12)C1CC1 | 14.2
65 | N[C@@H]1CC[C@H](C(=O)NCCn2cc(Cl)cn2)C1 | -36.4
66 | O=C(CCCn1cncn1)NC1(c2ccccc2)CCC1 | -11.5
67 | CCN(Cc1ccco1)C(C)c1nc(C(C)C)no1 (configuration not stated) | 15.6
68 | Cc1nc(C)n(CC2CCCN2CCOc2ccc(F)cc2)n1 (configuration not stated) | 3.06
69 | Cc1[nH]c2ccc(CNc3cc(C#N)ccn3)cc2c1C | -8.4
70 | COc1cc(F)c(C(=O)N2C[C@@H](CN(C)CCO)[C@@H](CO)C2)c(F)c1 | -1.53
71 | CCn1cc(NC(=O)C2CCN(CC(=O)N3CCOCC3)CC2)cn1 | -3.46
72 | Cc1nc2sccn2c1C(=O)N1CCc2c(nc(N(C)C)[nH]c2=O)C1 | 5.06
73 | CCOCC(=O)NC(C#N)c1cnn(-c2ccccc2)c1 (configuration not stated) | -4.39
74 | CCc1nncn1CCNC(=O)N1CCCC(Cc2nccn2C)C1 (configuration not stated) | 0.548
75 | Cc1noc(CN(CCc2ccco2)Cc2cccc(C#N)c2)n1 | 3.04
76 | CCN(CC)C(=O)CSc1nc2c(cnn2CCO)c(=O)[nH]1 | 1.29
77 | Cc1ccc(-c2noc(CN3CCC(N4CCNC4=O)CC3)n2)cc1 | 31
78 | O=S(=O)(NC1=NCN(CCc2cccs2)CN1)c1ccc(Br)cc1 | -2.35
79 | OCC1(O)CCN(Cc2ccc(C3CCCCO3)o2)CC1 (configuration not stated) | -5.95
80 | CCCN(CC)c1ccc(C(=O)N2CCCC2c2cnn(C)c2)cn1 (configuration not stated) | -6.75
81 | O=C(c1ccc(F)cc1)N1C[C@@H]2OCCN(c3ncccn3)[C@@H]2C1 | -9.55
82 | CNC(=O)NC(=O)CN(C)C(c1cccnc1)c1ccc(F)cc1F (configuration not stated) | 5.3
